Published values from different studies.
Compare with care: the assays were run in different laboratories.
Target: Inhibitor of nuclear factor kappa-B kinase subunit beta (IKBKB, Homo sapiens, UniProt O14920)

SMILES	observed	mode	method	concentration	endpoint	result
O=C(Nc1cccnn1)N1CC(C/C=C/c2cncc(Oc3ccc(C(F)(F)F)cn3)n2)C1	cell-free assay		competition with immobilised ligand	1 µM	remaining binding	94%
O=C1c2ccccc2-c2n[nH]c3cccc1c23	enzyme activity	inhibitor		0.5 µM	activity vs control	75.8%
COc1cc2ncnc(Nc3ccc(Oc4ccccc4)cc3C)c2cc1OC	enzyme activity	inhibitor		1 µM	inhibition	1%
FC(F)(F)Oc1cccc(-c2cnc3ccc(-c4ccncc4)nn23)c1	enzyme activity	inhibitor	radiometric	1 µM	activity vs control	94%
CN(c1ccnc(CNc2nc(Nc3ccc4c(c3)CC(=O)N4)ncc2C(F)(F)F)n1)S(C)(=O)=O	cell-free assay		competition with immobilised ligand	1 µM	remaining binding	78%
N#CC1c2c([nH]c3c(Cl)c(Cl)ccc23)C(=O)NC12CCCCC2 (racemic)	thermal stability		DSF	10 µM	ΔTm	0.6 °C
O=C1Nc2ccc(Cl)cc2C1=Cc1cc(Cl)c(O)c(Cl)c1	cell-free assay			0.5 µM	remaining signal	93.6%
CCCS(=O)(=O)Nc1ccc(F)c(C(=O)c2c[nH]c3ncc(-c4ccc(Cl)cc4)cc23)c1F	enzyme activity	inhibitor		1 µM	inhibition	< 10%
COc1cc2ncnc(Nc3ccc(F)c(Cl)c3)c2cc1OCCCN1CCOCC1	cell-free assay			0.5 µM	remaining signal	86.5%
COc1cc(Nc2cnc(C#N)c(O[C@H](C)CN(C)C)n2)ncc1-c1cnn(C)c1	enzyme activity	inhibitor	radiometric	1 µM	remaining activity	96%
CN(c1ncccc1CNc1nc(Nc2ccc3c(c2)CC(=O)N3)ncc1C(F)(F)F)S(C)(=O)=O	enzyme activity	inhibitor		1 µM	inhibition	12.7%
COc1cc(Cl)c(C(=O)N[C@@H](CN[C@H]2CC[C@@H](N)CC2)Cc2ccc(C#N)cc2)cc1-c1ccc(CN[C@H](C)c2ccc(C)cc2)o1	enzyme activity	inhibitor		1 µM	remaining activity	88%
Cc1ccc(Nc2nccc(N(C)c3ccc4c(C)n(C)nc4c3)n2)cc1S(N)(=O)=O	enzyme activity	inhibitor		0.3 µM	inhibition	3%
N#CCCc1ccc2c(c1)-c1[nH]c3ccc([N+](=O)[O-])cc3c1CC(=O)N2	cell-free assay			0.5 µM	remaining signal	96.3%
Cn1c2c(Cl)c(Cl)ccc2c2cc(N)[nH]c(=O)c21	thermal stability		DSF	10 µM	ΔTm	-0.6 °C
Cn1c(=O)n(-c2ccc(C(C)(C)C#N)cc2)c2c3cc(-c4cnc5ccccc5c4)ccc3ncc21	enzyme activity	inhibitor		10 µM	remaining activity	92%
O=C(Nc1cnn(-c2csc(C(=O)NC3COC3)c2)c1)Nc1ccccc1Cl	enzyme activity	inhibitor		5 µM	remaining activity	95.6%
COc1cc(/C=C/C(=O)CC(=O)/C=C/c2ccc(O)c(OC)c2)ccc1O	enzyme activity	inhibitor		1 µM	activity vs control	69%
O=C(Nc1cnn(-c2csc(C(=O)NC3COC3)c2)c1)Nc1c(F)cccc1Cl	enzyme activity	inhibitor		5 µM	remaining activity	94.7%
O=C(CSc1nc2nccnc2c(=O)n1CCc1ccccc1)Nc1nccs1	enzyme activity	inhibitor		10 µM	inhibition	12%
CNC(=O)c1cc(Oc2ccc(NC(=O)Nc3ccc(Cl)c(C(F)(F)F)c3)cc2)ccn1	enzyme activity	inhibitor		0.3 µM	inhibition	-5%

SMILES	observed	mode	method	concentration	endpoint	result
O=C(NCCCC1CCCCC1)c1ccc(CNC(=O)c2cnn(-c3ccccc3)c2C(F)(F)F)cc1	cell-free assay		competition with immobilised ligand	0.1 µM	remaining binding	100%
Cc1cc(NC(=O)c2cccc3cc(-c4cccc5[nH]nc(N)c45)ccc23)ccc1F	enzyme activity	inhibitor		0.1 µM	activity vs control	106%
Nc1nc(NC2CCCCC2)sc1C(=O)c1ccccc1	enzyme activity	inhibitor		10 µM	remaining activity	70%
Cn1c2c(c3ccc(Cl)c(Cl)c31)C(C#N)C1(CCCC1)NC2=O (centres unmarked)	thermal stability		DSF	10 µM	ΔTm	-0.7 °C
NS(=O)(=O)c1cc(NC(=O)C2(c3ccccc3Cl)CC2)ccc1Oc1cccc(Cl)c1	cell-free assay		competition with immobilised ligand	1 µM	remaining binding	70%
CC(C)(O)[C@H]1CC[C@H](Nc2ccc3ncc(-c4cccc(C(F)(F)F)c4)n3n2)CC1	enzyme activity	inhibitor		1 µM	remaining activity	95.4%
COc1cccc2c(NCc3ccccc3)nc(-n3c(N)nc4ccccc43)nc12	target engagement in cells	inhibitor	chemoproteomics	20 mM	inhibition	-13.4%
CCN(CC)CCNC(=O)c1c(C)[nH]c(/C=C2\C(=O)Nc3ccc(F)cc32)c1C	enzyme activity	inhibitor		0.3 µM	inhibition	-1%
c1ccc(CNc2nc(N3CCOc4ccccc43)nc3c2CCCC3)cc1	target engagement in cells	inhibitor	chemoproteomics	20 mM	inhibition	-6.4%
CC/C(=N\NC(=O)NCc1cccc(O)c1)c1ccc(O)c(C)c1O	enzyme activity	inhibitor		0.1 µM	inhibition	-0.9%
Cc1ccc(C(=O)Nc2ccc(CN3CCN(C)CC3)c(C(F)(F)F)c2)cc1C#Cc1cnc2cccnn12	enzyme activity	inhibitor		23.5 nM	remaining activity	37%
CCC1(CC)NC(=O)c2c(c3ccc(Cl)c(Cl)c3n2C)C1C#N (centres unmarked)	thermal stability		DSF	10 µM	ΔTm	0.1 °C
O=C(Nc1cccnn1)N1CCC(=Cc2cccc(Oc3ccc(C(F)(F)F)cn3)c2)CC1	cell-free assay		competition with immobilised ligand	1 µM	remaining binding	83%
CC(C)(C)c1nc(-c2cccc(NS(=O)(=O)c3c(F)cccc3F)c2F)c(-c2ccnc(N)n2)s1	enzyme activity	inhibitor	radiometric	1 µM	remaining activity	94%
COc1ccc2c(c1)O[C@@H](c1ccc(OC)c(OC)c1)C[C@H]2NC(=O)C1(c2ccc3c(c2)OC(F)(F)O3)CC1	cell-free assay		competition with immobilised ligand	1 µM	remaining binding	95%
CN(C)C1CCN(CC#Cc2nn(C3CCCC3)c3nc(NCc4ccccc4)ncc23)C1 (centres unmarked)	enzyme activity	inhibitor	FRET	10 µM	inhibition	2%
CCOCCn1cc(C(=O)Nc2ccc(-n3nc(-c4cccnc4)cc3C(F)(F)F)cn2)ccc1=O	cell-free assay		competition with immobilised ligand	1 µM	remaining binding	100%
CN1CCC2(CC1)NC(=O)c1c(c3ccc(Cl)c(Cl)c3n1C)C2C#N (racemic)	thermal stability		DSF	10 µM	ΔTm	-0.2 °C
CCS(=O)(=O)c1cc2cc(C[C@](O)(CC(C)(C)c3ccc(F)cc3C(N)=O)C(F)(F)F)[nH]c2cn1	cell-free assay		competition with immobilised ligand	1 µM	remaining binding	91%
Cc1ccc(NC(=O)c2ccc(CN3CCN(C)CC3)cc2)cc1Nc1nc(-c2cccnc2)cs1	cell-free assay			0.5 µM	remaining signal	97.8%
